Most compounds without a hit are left out; they make up all but 5.2% or so of the library.
HCV NS3 hel inh: blocks Hepatitis C virus NS3 helicase unwinding | NS3 helicase DNA unwinding, Cy5 molecular beacon fluorescence | inhibition, % at 10.9 µM | 290,000 compounds, 0.56% hits | AID 1800;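 active means inhibition above the mean of all tested compounds plus 3 SD, set per campaign, cut at about 35% in these data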
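Assay system – hepatitis C virus NS3 helicase domain fragment enzyme · Buffer or medium – MOPS pH 6.5, MgCl2, DTT, Tween20, BSA · Reagent – Cy5/quencher beacon DNA duplex and ATP to start · Compound – single 10.9 µM dose · Timing – 1 h at 25 °C · Technique – Cy5 beacon fluorescence read at start and 1 h · Measure – % inhibition of unwinding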
ALR inh: human ALR oxidase inhibition via reduced H2O2 | inhibition, % (no concentration beside the values) | 290,000 compounds, 3.8% hits | purified ALR, DTT oxidation, H2O2 HRP-luminol luminescence | P55789;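 active means mean replicate inhibition above about 79%, with every replicate also reaching it, limit read from the data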
Target sequence (P55789 whole entry, looked up): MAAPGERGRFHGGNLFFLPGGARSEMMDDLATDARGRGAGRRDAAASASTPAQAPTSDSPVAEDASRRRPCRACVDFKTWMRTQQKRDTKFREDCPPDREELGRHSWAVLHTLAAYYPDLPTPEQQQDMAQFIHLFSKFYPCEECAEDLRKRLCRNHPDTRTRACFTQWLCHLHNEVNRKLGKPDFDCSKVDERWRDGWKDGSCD
ZTA counter: ZTA (EBV) inhibition in EBNA-1 counter-screen; ZTA-DNA binding, fluorescence polarization; 320,000 compounds, 0.15% hits; inhibition, % at 11 µM; P03206; in the data active means inhibition above about 33%
Target sequence (P03206 whole entry, looked up): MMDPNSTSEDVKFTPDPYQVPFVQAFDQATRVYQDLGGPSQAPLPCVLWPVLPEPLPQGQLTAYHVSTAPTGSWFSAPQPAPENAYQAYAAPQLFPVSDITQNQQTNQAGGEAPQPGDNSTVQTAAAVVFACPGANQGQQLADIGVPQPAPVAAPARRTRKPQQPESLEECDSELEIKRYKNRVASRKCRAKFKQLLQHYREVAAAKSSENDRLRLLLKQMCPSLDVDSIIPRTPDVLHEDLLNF
EBNA-1 inh: blocks EBNA-1 binding to DNA; EBNA-1 DNA binding, fluorescence polarization; inhibition, % at 14.8 µM; 300,000 compounds, 0.34% hits; AID 1950; in the data active means inhibition above about 28%
core dimer inh: HCV core protein dimerization inhibition. TR-FRET GST/Flag-core106 dimerization, 1536-well. inhibition, % at 5 µM. 300,000 compounds, 0.33% hits. AID 1899;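 active means inhibition above the mean of all tested compounds plus 3 SD, set per screening campaign, cut at about 45% in these data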
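Test system: GST/Flag-tagged HCV core106 proteins; Medium: KF-containing HEPES buffer, pH 7.45, DTT, CHAPS, BSA; Times: compound-protein-antibody incubation 4 h at 22.5 °C; Detection: TR-FRET 671 and 617 nm emission; Benchmarks: wells lacking GST-core106 and wells with excess unlabelled core106.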
PfM18AAP inh: blocks P. falciparum M18 aspartyl aminopeptidase | AID 1822 | 290,000 compounds, 1.2% hits | inhibition, % at 7.35 µM | recombinant PfM18AAP, H-Glu-NHMec fluorogenic cleavage;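 active means inhibition above the campaign mean inhibition over all tested compounds plus 3 SD, cut at about 28% in these data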
Hits are given with their value; i = inactive; ? = inconclusive; nt = not tested or not shown.

SMILES | HCV NS3 hel inh | ALR inh | ZTA counter | EBNA-1 inh | core dimer inh | PfM18AAP inh
N#CCN(CC#N)C(=O)C1c2ccccc2Oc2ccccc21 | i | i | i | i | i | i
Cc1ccc(-c2ccc(/C=C3\SC(N4CCOCC4)=NC3=O)o2)cc1 | i | i | i | i | i | i
CC(=O)N1CCN=C1SCc1cccc(Cl)c1 | i | 99.6 | i | i | i | i
CCCCC(NC(=O)Cc1c(C)c2cc3c(-c4ccccc4)coc3c(C)c2oc1=O)C(=O)O (stereo not given) | i | 98 | i | i | i | i
CCOc1ccccc1C(=O)N/N=C/c1ccoc1 | i | i | nt | nt | nt | i
Cc1cc(=O)[nH]c(SCc2cccc3ccccc23)n1 | i | 98 | i | i | i | i
O=C1CSC(c2ccc(F)cc2)N1c1ccccc1F (stereo not given) | i | i | i | i | i | i
Cc1cc2nc(-c3ccc(SCc4ccc(C(=O)O)cc4)nc3)[nH]c2cc1C | i | 99 | i | i | i | i
COc1ccc(OCC(=O)Nc2cc3c(cc2C(=O)O)OCCCO3)cc1 | i | i | i | i | i | i
Cc1ccc(O)c(N/C=C/C(=O)c2ccc(F)cc2)c1 | i | i | i | i | i | 28
Oc1ccc(Br)cc1CN1CCCCCCC1 | i | 98.8 | i | i | i | i
O=C1SC(SCc2ccccc2Cl)=N/C1=C\c1ccc(C(=O)O)cc1 | i | 101 | i | i | i | i
CCN(Cc1ccncc1)C(=O)CCc1nnc(CCc2ccc(OC)cc2)o1 | i | i | i | i | i | i
O=C(Nc1nnc(S(=O)(=O)N2CCN(c3ccc(F)cc3)CC2)s1)c1ccco1 | i | i | i | i | i | i
Cc1[nH]c2c(Br)cccc2c1[C@H]1[C@@H](CC#N)C1(C)C | i | i | i | i | i | i
Cc1[nH]c2ccccc2c1SCC(=O)N1CCN(c2ccccc2)CC1 | i | 91 | i | i | i | i
Cc1ccc(S(=O)(=O)CCC(=O)Nc2ccccc2N2CCCC2)cc1 | nt | 99 | i | nt | nt | nt
CCNS(=O)(=O)c1ccc(CCC(=O)Nc2ccc3c(c2)OCCO3)cc1 | i | i | i | i | i | i
CCOc1ccc(S(=O)(=O)NCC(=O)OCc2nnc(-c3ccccc3)o2)cc1 | nt | i | i | nt | nt | nt
O=C(COC(=O)CCNS(=O)(=O)c1cccs1)Nc1ccccc1 | nt | nt | i | nt | nt | nt
CCC(=O)N1CCN=C1SCc1ccccc1Cl | i | 99.7 | i | i | i | i
Cc1cccnc1NC(=O)CCC(=O)c1cccs1 | nt | i | i | nt | nt | nt
COc1ccc(-c2nc(CN3CCC(C(=O)NC4CC4)CC3)c(C)o2)cc1OC | i | i | i | i | i | i
O=C(O)c1ccccc1NC(c1ccccc1)c1ccc(Cl)cc1 (stereo not given) | i | 91 | i | i | i | i
CCC(c1nnnn1Cc1ccc2c(c1)OCO2)N1CCN(c2ccc(OC)cc2)CC1 (stereo not given) | i | 87.8 | i | i | i | i
SMILES | HCV NS3 hel inh | ALR inh | ZTA counter | EBNA-1 inh | core dimer inh | PfM18AAP inh
COc1cc(/C=N/NC(=O)CNC(=O)c2ccc3c(c2)OCCO3)ccc1O | i | 98 | i | i | i | i
COc1ccc(C(=O)OCC(=O)NCC2CCCO2)cc1 (stereo not given) | i | i | i | i | i | i
Cc1[nH]n(-c2ccccc2)c(=O)c1C(C[N+](=O)[O-])c1ccc(Cl)cc1 (stereo not given) | i | nt | i | i | i | 28
CCCn1c2ccccc2c2nnc(SCCN3CCOCC3)nc21 | i | 96 | i | i | i | i
Nc1nc(CN2CCN(c3ccccc3)CC2)nc(N2CCCc3ccccc32)n1 | i | 98 | i | i | i | i
CSc1nc(SCC(=O)NCc2ccco2)c2c3c(sc2n1)CN(C)CC3 | i | i | i | i | 48.0 | i
CC(C)CNC(=O)c1ccccc1NC(=O)c1ccc(CSc2ccccc2)cc1 | i | i | i | i | i | i
O=C(c1cccc2ccccc12)n1nnc2ccccc21 | i | 94 | i | i | i | i
Cc1ccc2nc(NCC(N)=O)nc(-c3ccccc3)c2c1 | i | i | i | i | i | i
COc1ccc(NC(=O)CSCC(=O)Nc2cc(Cl)ccc2N2CCCC2)cc1 | i | 99 | i | i | i | i
CCOC(=O)c1cc2c(OC)ccc(OC)c2n1CC(=O)c1ccccc1 | i | i | i | i | i | i
COc1ccc(C(=O)c2ccc(Cl)cc2)cc1 | i | nt | i | i | i | i
CC(C)C(=O)NCCSc1c[nH]c2ccccc12 | i | 99 | i | i | i | i
O=C(O)COc1ccc(C(NC(=O)c2c(F)cccc2F)NC(=O)c2c(F)cccc2F)cc1 | i | nt | i | i | i | i
Cc1ccc(NC(=S)Nc2ccc3[nH]c(=O)[nH]c3c2)cc1C | i | 90 | i | i | i | i
COc1ccc(Cn2nnnc2C(c2cccs2)N2CCN(c3ccccc3)CC2)cc1 (stereo not given) | i | i | i | i | i | i
O=C1NC(=O)/C(=C/c2cccc3ccccc23)S1 | i | i | i | i | i | i
O=Cc1[nH]c2ccccc2c1N(C(=O)CCl)c1ccc([N+](=O)[O-])cc1 | i | 98.7 | i | i | i | i
O=[N+]([O-])c1ccccc1S(=O)(=O)N1CCN(Cc2ccc3c(c2)OCO3)CC1 | i | i | i | i | i | i
Cc1nn(C)c(C)c1S(=O)(=O)NCCc1ccc(Cl)cc1 | i | i | i | i | i | i
O=C(Nc1cccnc1)c1ccc2ccccc2c1O | i | 91 | i | i | i | i
COc1ccc2nc(SCC(=O)Nc3ccc4c(c3)CCC4)[nH]c2c1 | i | i | i | i | i | i
Cc1cccnc1Nc1nc(-c2ccccn2)cs1 | i | i | i | i | i | i
c1ccc(CNc2ccc(CNc3ncn[nH]3)cc2)cc1 | i | ? | i | i | i | i
COc1ccc(NC(=O)CSc2nnc(-c3ccncc3)o2)c([N+](=O)[O-])c1 | i | i | i | i | i | i
SMILES | HCV NS3 hel inh | ALR inh | ZTA counter | EBNA-1 inh | core dimer inh | PfM18AAP inh
CC(C)n1c(-c2ccc(C(C)(C)C)cc2)n[nH]c1=S | i | 82.4 | i | i | i | i
COc1cccc(Nc2nc3ccccc3n3nnnc23)c1 | i | 97 | i | i | i | i
CCCCN(C)C(=O)CS(=O)(=O)Cc1nc(-c2cccc(OC)c2)oc1C | i | 99 | i | i | i | i
O=c1[nH]c2cc3c(cc2cc1CN(Cc1cccnc1)Cc1nnnn1Cc1ccco1)OCCO3 | i | i | i | i | i | 28.3
COc1ccc(C(OCC(O)CN2CCC(O)CC2)c2ccc(OC)cc2)cc1 (stereo not given) | i | i | i | i | i | i
Cc1cnc(=O)[nH]c1SCC(=O)Nc1nccs1 | nt | 97 | i | i | i | nt
COc1cc(NC(=O)c2cc(-c3ccco3)on2)cc(OC)c1OC | i | nt | i | i | i | i
CCOC(=O)c1ccc(NC(=O)CSc2nc3sc(C(=O)O)c(C)c3c(=O)[nH]2)cc1 | i | 98 | i | i | i | i
CCC(=O)N1CCN=C1SCc1ccc(Cl)cc1 | i | 98 | i | i | i | i
